Data on 6 compounds can be found in ChEMBL document CHEMBL1124172 (J Med Chem, 1988).

Values after ≈ are worked out from the molar mass of the structure shown. Active and inactive are the calls of the source. The calls are words filed in the database; no cut-off is given here.

The term T/C denotes the result in the treated group divided by that in the control group, in per cent. In general, IC50 refers to the midpoint of a concentration-inhibition curve. A high value points to a need for much substance.

The subject of data set [1] is Mus musculus. Description: In vivo antitumor activity against P388 Lymphocytic Leukemia in mice at 7.75 mg/kg expressed as T/C value. It counts as functional.
For data set [2], the system named is Mus musculus. Description: In vivo antitumor activity against P388 Lymphocytic Leukemia measured as Survivors on day 5 at 7.75 mg/kg; 6/6. It counts as functional.
Data set [3] deals with Mus musculus. Description: In vivo antitumor activity against P388 Lymphocytic Leukemia measured as survivors on day 5 at 62 mg/kg; 6/6. It counts as functional.
Data set [4] deals with Mus musculus. Description: In vivo antitumor activity against P388 Lymphocytic Leukemia measured as Survivors on day 5 at 31 mg/kg; 6/6. It counts as functional.
The test system of data set [5] is Mus musculus. The data set is described as follows: In vivo antitumor activity against P388 Lymphocytic Leukemia measured as Survivors on day 5 at 15.5 mg/kg; 5/6. It counts as functional.
Data set [6] deals with Mus musculus. The data set is described as follows: In vivo antitumor activity against P388 Lymphocytic Leukemia in mice at 62 mg/kg expressed as T/C value. It counts as functional.
For data set [7], the system named is Mus musculus. Description: In vivo antitumor activity against P388 Lymphocytic Leukemia in mice at 15.5 mg/kg expressed as T/C value. It counts as functional.
Data set [8] relates to Mus musculus. The data set is described as follows: In vivo antitumor activity against P388 Lymphocytic Leukemia in mice at 31 mg/kg expressed as T/C value. It counts as functional.
In a further data set the test system is A204. The data set is described as follows: In vitro cytotoxicity against human A204 Rhabdomyosarcoma cell line. It counts as functional, cell-based. A digest of the protocol:
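A204 human rhabdomyosarcoma soft-agarose colony assay. 10^4 trypsin/EDTA-dissociated cells in 0.3% agarose over a 0.5% agarose base, in DMEM with 10% FCS, at 37 °C and 5% CO2. Compound was applied in an upper medium layer on day 1 for 24 h, then washed out. Colonies >60 µm were counted after 7–9 days by tetrazolium stain and image analysis. Quadruplicates with vehicle controls, at least four concentrations up to 100 or 1000 µg/mL. IC50 from a monoexponential least-squares fit over at least three preparations, mean ± SE.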

For data set [9], the system named is Mus musculus. The data set is described as follows: In vivo antitumor activity against P388 Lymphocytic Leukemia in mice at 325 mg/kg expressed as T/C value); Toxic. It counts as toxicity, organism-based. Further details: dose 325 mg/kg.
Data set [10] concerns Mus musculus. Description: In vivo antitumor activity against P388 Lymphocytic Leukemia measured as survivors on day 5 at 325 mg/kg (repeat); 0/6. It counts as functional.
The subject of data set [11] is Mus musculus. The data set is described as follows: In vivo antitumor activity against P388 Lymphocytic Leukemia in mice expressed as T/C value; Toxic.
Data set [12] deals with Mus musculus. The data set is described as follows: In vivo antitumor activity against P388 Lymphocytic Leukemia measured as Survivors on day 5 at 325 mg/kg; 0/6. It counts as functional.
The subject of data set [13] is Mus musculus. Description: In vivo antitumor activity against P388 Lymphocytic Leukemia in mice at 1300 mg/kg expressed as T/C value; Toxic. It counts as toxicity, organism-based. On the set-up: dose 1300 mg/kg.
For a further data set, the system named is P388. Description: Weight difference when tested in vivo for antitumor activity against P388 Lymphocytic Leukemia; weight difference expressed as (T-C). It counts as functional, Mus musculus.
The test system of data set [14] is Mus musculus. Description: Weight difference when tested in vivo for antitumor activity against P388 Lymphocytic Leukemia; weight difference expressed as (T-C); Not active. It counts as functional, organism-based.
Data set [15] has as its system Mus musculus. The data set is described as follows: In vivo antitumor activity against P388 Lymphocytic Leukemia measured as Survivors on day 5 at 650 mg/kg; 0/6. It counts as functional.
Data set [16] deals with Mus musculus. Description: In vivo antitumor activity against P388 Lymphocytic Leukemia measured as Survivors on day 5 at 162.50 mg/kg; 6/6. It counts as functional. To be noted: dose 162.5 mg/kg.
Data set [17] has as its system Mus musculus. Description: In vivo antitumor activity against P388 Lymphocytic Leukemia measured as Survivors on day 5 at 1300 mg/kg; 0/6. It counts as functional.
Data set [18] concerns Mus musculus. Description: In vivo antitumor activity against P388 Lymphocytic Leukemia in mice at 650 mg/kg expressed as T/C value; Toxic. It counts as toxicity, organism-based. Further details: dose 650 mg/kg.
Data set [19] has as its system Mus musculus. The data set is described as follows: In vivo antitumor activity against P388 Lymphocytic Leukemia in mice at 81.25 mg/kg expressed as T/C value (repeat). It counts as functional.
The subject of data set [20] is Mus musculus. The data set is described as follows: In vivo antitumor activity against P388 Lymphocytic Leukemia measured as survivors on day 5 at 81.25 mg/kg (repeat); 6/6. It counts as functional.
Data set [21] deals with Mus musculus. The data set is described as follows: In vivo antitumor activity against P388 Lymphocytic Leukemia measured as survivors on day 5 at 40.60 mg/kg (repeat); 6/6. It counts as functional. The note with it: dose 40.6 mg/kg.
Data set [22] relates to Mus musculus. Description: In vivo antitumor activity against P388 Lymphocytic Leukemia in mice at 162.50 mg/kg expressed as T/C value. It counts as functional. The note with it: dose 162.5 mg/kg.
In data set [23] the test system is Mus musculus. The data set is described as follows: In vivo antitumor activity against P388 Lymphocytic Leukemia in mice at 40.60 mg/kg expressed as T/C value (repeat). It counts as functional. The note with it: dose 40.6 mg/kg.
The subject of data set [24] is Mus musculus. Description: In vivo antitumor activity against P388 Lymphocytic Leukemia in mice at 162.5 mg/kg expressed as T/C value(repeat). It counts as functional.
For data set [25], the system named is Mus musculus. Description: In vivo antitumor activity against P388 Lymphocytic Leukemia measured as survivors on day 5 at 162.50 mg/kg (repeat); 6/6. It counts as functional. The note with it: dose 162.5 mg/kg.
Data set [26] concerns Mus musculus. The data set is described as follows: In vivo antitumor activity against P388 Lymphocytic Leukemia measured as Survivors on day 5 at 800 mg/kg, w.r.t. compound 6; 4/4. It counts as functional.
Data set [27] relates to Mus musculus. The data set is described as follows: In vivo antitumor activity against P388 Lymphocytic Leukemia in mice at 400 mg/kg expressed as T/C value w.r.t. compound 6. It counts as functional.
Data set [28] deals with Mus musculus. Description: In vivo antitumor activity against P388 Lymphocytic Leukemia measured as Survivors on day 5 at 200 mg/kg, w.r.t. compound 6; 4/4. It counts as functional.
Data set [29] relates to Mus musculus. Description: In vivo antitumor activity against P388 Lymphocytic Leukemia in mice at 800 mg/kg expressed as T/C value w.r.t. compound 6. It counts as functional.
Data set [30] has as its system Mus musculus. Description: In vivo antitumor activity against P388 Lymphocytic Leukemia in mice at 200 mg/kg expressed as T/C value w.r.t. compound 6. It counts as functional.
Data set [31] has as its system Mus musculus. The data set is described as follows: In vivo antitumor activity against P388 Lymphocytic Leukemia measured as Survivors on day 5 at 400 mg/kg, w.r.t. compound 6; 4/4. It counts as functional.

As to `CCC(O)(C(=O)OCC1=CC[N+]2([O-])CC[C@H](OC(=O)[C@](O)(CC)c3ccccc3)[C@@H]12)c1ccccc1` (stereo partly specified), the T/C with Mus musculus [1] is recorded as 106%; with Mus musculus [6], 127%; with Mus musculus [7], 100%; with Mus musculus [8], 109%. In addition, the Survivors turned out to be 6 in the data set with Mus musculus [2], 6 in the data set on Mus musculus [3], 6 in the data set on Mus musculus [4] and 5 with Mus musculus [5].

In the data set with A204, `C[C@H]1C(=O)O[C@@H]2CC[N+]3([O-])CC=C(COC(=O)[C@](C)(O)[C@]1(C)O)[C@H]23` (stereo partly specified) [MONOCROTALINE N-OXIDE] gave an IC50 of 721 µg/mL (≈ 2110 µM).

`CC(C)C(O)(C(=O)OCC1CCN2CC[C@@H](O)[C@@H]12)C(C)O` (stereo partly specified) registered an IC50 in the data set with A204 of 400 µg/mL (≈ 1330 µM). Further, the T/C result is recorded as “Toxic” in the data set with Mus musculus [9]; “Toxic” with Mus musculus [11]; “Toxic” in the data set on Mus musculus [13]; “Toxic” with Mus musculus [18]; 102% in the data set with Mus musculus [19]; 92% with Mus musculus [22]. Also, the T/C with Mus musculus [23] is given as 96%; in the data set with Mus musculus [24] it was 98%. Also, the Survivors in the data set on Mus musculus [10] was found to be 0; with Mus musculus [12], 0; with Mus musculus [15] it was 0; in the data set with Mus musculus [16], 6; in the data set on Mus musculus [17] it was 0; in the data set on Mus musculus [20] it was 6. The Survivors with Mus musculus [21] and with Mus musculus [25] was 6 each time. This compound also displayed a Weight difference in the data set with P388 of 0.5. The Weight difference entry with Mus musculus [14] is “inactive”.

With `CC(C)[C@](O)(C(=O)OCC1=CC[N+]2([O-])CC[C@@H](O)[C@@H]12)[C@H](C)O` (stereo partly specified) [INDICINE N-OXIDE], the IC50 with A204 turned out to be 125 µg/mL (≈ 396 µM).

`CC(C)C(O)(C(=O)OCC1=CCN2CC[C@@H](O)[C@@H]12)C(C)O` (stereo partly specified) [INDICINE] gave an IC50 in the data set with A204 of 34 µg/mL (≈ 114 µM). Against the preceding compound, the IC50 is about 3.7-fold lower.

Take `CC(C)C(O)(C(=O)OC1CCN2CCC(CO)C12)C(C)O` (stereo unspecified): the Survivors in the data set on Mus musculus [26], in the data set with Mus musculus [28] and with Mus musculus [31] was 4 each time. The results for the T/C with Mus musculus [27], in the data set with Mus musculus [29] and in the data set with Mus musculus [30] were 123%, 180% and 126%, respectively.
